The results in this text go back to ChEMBL document CHEMBL4613216, “Design, synthesis, and evaluation of indeno[2,1-c]pyrazolones for use as inhibitors against hypoxia-inducible factor (HIF)-1 transcriptional activity” (Bioorg Med Chem, 2020).

The subject of data set [1] is HeLa. The data set can be described thus: Cytotoxicity against human HeLa cells assessed as reduction in cell viability incubated for 72 hrs under normoxia condition by MTT assay. The data set is classed as cell-based. In a few lines:
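HeLa cells, 5 × 10^3 per well, exposed 72 h at 37 °C in RPMI-1640 to a range of concentrations (compounds from 10 mM DMSO stocks). MTT (5 mg/mL in PBS) added for a further 2 h, formazan dissolved in DMSO, absorbance read at 595 nm. IC50 taken from semilogarithmic dose–response plots. Top concentration capped at 10 or 30 μM where solubility was poor.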

Data set [2] has as its system HeLa. The data set is described as follows: Inhibition of hypoxia-induced HIF1alpha accumulation in human HeLa cells at 1 to 30 uM incubated for 12 hrs under 1% O2 condition by Western blot analysis. In kind it is functional, cell-based. In a few lines:
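Lysates separated by SDS-PAGE, blotted to PVDF and probed with anti-HIF-1α and anti-tubulin antibodies. Detection used HRP-conjugated secondary antibody and chemiluminescent imaging.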

The nature of data set [3]: Solubility of the compound. The data set is classed as physicochemical.
The target of data set [4] is Luciferin 4-monooxygenase (Photinus pyralis) (UniProt P08659). The data set can be described thus: Inhibition of recombinant firefly luciferase at 1 uM incubated for 10 mins at 37 degree C by luminometric method. In a few lines: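 Recombinant firefly luciferase (20 ng/µL stock in PBS) mixed with compound in DMSO/PBS and incubated 10 min at 37 °C. Luciferase assay reagent was then added and light emission read on a luminometer. Compound tested at 1 μM.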

Data set [5] relates to HeLa. The data set is described as follows: Effect on HIF1alpha mRNA level in human HeLa cells at 30 uM incubated for 12 hrs under 1% O2 condition by qRT-PCR analysis. The data set is classed as functional, cell-based. In a few lines:
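HeLa cells, 1 × 10^6 per well, held 12 h with or without compound under normoxia or hypoxia. Total RNA extracted with a column kit. 1.0 µg RNA reverse transcribed with random primers, dNTPs and M-MLV at 40 °C for 50 min, then HIF-1α mRNA measured by RT-PCR.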

Calls of active or inactive are those of the source. The rule behind the calls is not given here. Bounds are passed on as bounds.

Luciferin 4-monooxygenase (Photinus pyralis), sequence (P08659 whole entry): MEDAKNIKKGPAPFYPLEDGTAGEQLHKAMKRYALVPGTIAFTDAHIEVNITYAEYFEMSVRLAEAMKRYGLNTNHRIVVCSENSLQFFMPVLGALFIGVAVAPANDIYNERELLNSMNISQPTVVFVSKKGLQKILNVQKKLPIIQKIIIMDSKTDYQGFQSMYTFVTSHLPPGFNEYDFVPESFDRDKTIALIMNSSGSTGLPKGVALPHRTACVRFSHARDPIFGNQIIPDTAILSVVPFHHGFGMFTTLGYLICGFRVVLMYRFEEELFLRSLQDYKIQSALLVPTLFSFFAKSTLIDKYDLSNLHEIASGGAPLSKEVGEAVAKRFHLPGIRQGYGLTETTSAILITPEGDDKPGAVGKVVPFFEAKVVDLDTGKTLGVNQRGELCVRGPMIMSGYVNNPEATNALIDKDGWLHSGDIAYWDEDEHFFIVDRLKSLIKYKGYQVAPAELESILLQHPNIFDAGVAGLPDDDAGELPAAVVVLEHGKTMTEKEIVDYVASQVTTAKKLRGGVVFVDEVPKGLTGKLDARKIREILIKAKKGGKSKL

Broadly, the IC50 is the concentration at which inhibition is half-maximal. For `OCc1ccc(-c2nn(Cc3ccccc3)c3ccccc23)o1`, the IC50 in data set [1] was 56 µM.
Same read-out and setting: the same measure for `Cn1ncc2c1C(=O)c1ccccc1-2`: 49 µM.
Usually solubility stands for the dissolved amount per volume that the medium holds. A lower solubility goes with a poorly soluble substance. For the compound `Cc1ccc(-n2ncc3c2C(=O)c2ccccc2-3)cc1`, the inhibition result in data set [2] was “Active”. Further, the solubility in data set [3] was > 10 µM. For the same compound, in data set [4], the inhibition result was “inactive”. Further, the result in data set [5] was inactive. In data set [1], the IC50 was > 10 µM.
For the compound `O=C1c2ccccc2-c2cnn(-c3ccccc3)c21`, the solubility in data set [3] is > 10 µM. In data set [1], the IC50 is > 10 µM.
Turning to `O=C1c2ccccc2-c2cnn(-c3ccc(C(F)(F)F)cc3)c21`, the IC50 in data set [1] was > 100 µM.
Still for that read-out and setting: the same measure for `O=C1c2ncccc2-c2cnn(-c3ccccc3)c21`: 52 µM.
As for `COc1ccc(-n2ncc3c2C(=O)c2ccccc2-3)cc1`, the solubility in data set [3] is > 10 µM. The inhibition result in data set [4] was “Active”. The IC50 in data set [1] is > 10 µM.
Consider `Cc1nn(-c2ccccc2)c2c1-c1ccccc1C2=O`, for which, in data set [3], the solubility was > 30 µM. Further, in data set [1], the IC50 was > 30 µM.
For the compound `O=C1c2ccccc2-c2cn[nH]c21`, the solubility in data set [3] is > 30 µM. The IC50 in data set [1] was > 30 µM.
Take `O=C1c2ccccc2-c2cnn(-c3ccc(O)cc3)c21`: the IC50 in data set [1] is 2.2 µM.
